ChEMBL document CHEMBL3751740, “New MKLP-2 inhibitors in the paprotrain series: Design, synthesis and biological evaluations” (Bioorg Med Chem, 2016)

Assays:
[1] = test system: MDA-MB-231; test: Growth inhibition of human MDA-MB-231 cells incubated for 4 days by WST-1 assay; format: functional; settings: MDA-MB-231, 96 h
Outline: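 Cells were kept at 37 °C under 5% CO2 and plated on day 0 at 500–5000 cells/well. On day 1 they received ten concentrations from 0.0025 to 50 µM (final), in triplicate. On day 4 WST-1 was added, followed by 30 min–4 h incubation and absorbance at 450 nm. GI50 is the concentration killing 50% of cells.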

[2] = target: Centromere-associated protein E (Homo sapiens) (UniProt Q02224); test: Inhibition of porcine brain microtubule-stimulated human recombinant GST-tagged CENP-E ATPase activity at 1 mM by microplate reader in presence of Mg2+ ATP relative to control
Outline: (§1)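 Motor domain at 15 µM final, in 7.5 mM PIPES-NaOH pH 7.0 with […], 10 µM Taxol, ELIPA 1 and 2 reagents and 1.25 mg/mL microtubules. AMP-PNP, a slowly hydrolysable ATP analog and general ATPase inhibitor, tested at 1 mM. Reaction started with 1 mM Mg2+ATP at 22 °C and read kinetically at 360 nm. Run in triplicate.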

[3] = target: T1, Kinesin-like protein KIF3C (Homo sapiens) (UniProt O14782); test: Inhibition of porcine brain microtubule-stimulated human recombinant GST-tagged KIF3C ATPase activity at 1 mM by microplate reader in presence of Mg2+ ATP relative to control; outline: as §1
T1 sequence (whole entry): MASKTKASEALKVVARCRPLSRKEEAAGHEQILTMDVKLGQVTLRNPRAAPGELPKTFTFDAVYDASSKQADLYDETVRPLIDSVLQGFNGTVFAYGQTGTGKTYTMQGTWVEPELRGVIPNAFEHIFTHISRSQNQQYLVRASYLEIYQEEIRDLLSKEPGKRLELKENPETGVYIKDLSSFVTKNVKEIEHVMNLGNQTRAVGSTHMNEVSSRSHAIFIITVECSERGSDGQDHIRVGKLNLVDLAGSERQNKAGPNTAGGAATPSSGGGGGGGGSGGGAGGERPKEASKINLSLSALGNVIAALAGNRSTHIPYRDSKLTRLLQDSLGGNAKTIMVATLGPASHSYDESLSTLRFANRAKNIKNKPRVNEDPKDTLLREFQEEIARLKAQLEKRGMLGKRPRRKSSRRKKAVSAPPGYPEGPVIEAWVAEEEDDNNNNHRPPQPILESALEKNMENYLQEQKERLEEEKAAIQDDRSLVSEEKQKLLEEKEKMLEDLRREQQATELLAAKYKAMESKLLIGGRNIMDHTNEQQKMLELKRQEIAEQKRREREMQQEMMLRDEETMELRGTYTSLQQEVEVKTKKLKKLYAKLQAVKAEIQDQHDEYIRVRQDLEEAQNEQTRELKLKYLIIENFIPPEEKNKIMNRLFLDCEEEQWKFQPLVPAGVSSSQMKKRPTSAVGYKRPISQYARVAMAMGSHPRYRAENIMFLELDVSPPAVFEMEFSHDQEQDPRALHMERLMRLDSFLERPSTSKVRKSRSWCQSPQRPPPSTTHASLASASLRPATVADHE

[4] = target: T2, Kinesin-like protein KIF11 (Homo sapiens) (UniProt P52732); test: Inhibition of porcine brain microtubule-stimulated human recombinant GST-tagged Eg5 ATPase activity at 1 mM by microplate reader in presence of Mg2+ ATP relative to control; outline: as §1
T2 sequence (whole entry): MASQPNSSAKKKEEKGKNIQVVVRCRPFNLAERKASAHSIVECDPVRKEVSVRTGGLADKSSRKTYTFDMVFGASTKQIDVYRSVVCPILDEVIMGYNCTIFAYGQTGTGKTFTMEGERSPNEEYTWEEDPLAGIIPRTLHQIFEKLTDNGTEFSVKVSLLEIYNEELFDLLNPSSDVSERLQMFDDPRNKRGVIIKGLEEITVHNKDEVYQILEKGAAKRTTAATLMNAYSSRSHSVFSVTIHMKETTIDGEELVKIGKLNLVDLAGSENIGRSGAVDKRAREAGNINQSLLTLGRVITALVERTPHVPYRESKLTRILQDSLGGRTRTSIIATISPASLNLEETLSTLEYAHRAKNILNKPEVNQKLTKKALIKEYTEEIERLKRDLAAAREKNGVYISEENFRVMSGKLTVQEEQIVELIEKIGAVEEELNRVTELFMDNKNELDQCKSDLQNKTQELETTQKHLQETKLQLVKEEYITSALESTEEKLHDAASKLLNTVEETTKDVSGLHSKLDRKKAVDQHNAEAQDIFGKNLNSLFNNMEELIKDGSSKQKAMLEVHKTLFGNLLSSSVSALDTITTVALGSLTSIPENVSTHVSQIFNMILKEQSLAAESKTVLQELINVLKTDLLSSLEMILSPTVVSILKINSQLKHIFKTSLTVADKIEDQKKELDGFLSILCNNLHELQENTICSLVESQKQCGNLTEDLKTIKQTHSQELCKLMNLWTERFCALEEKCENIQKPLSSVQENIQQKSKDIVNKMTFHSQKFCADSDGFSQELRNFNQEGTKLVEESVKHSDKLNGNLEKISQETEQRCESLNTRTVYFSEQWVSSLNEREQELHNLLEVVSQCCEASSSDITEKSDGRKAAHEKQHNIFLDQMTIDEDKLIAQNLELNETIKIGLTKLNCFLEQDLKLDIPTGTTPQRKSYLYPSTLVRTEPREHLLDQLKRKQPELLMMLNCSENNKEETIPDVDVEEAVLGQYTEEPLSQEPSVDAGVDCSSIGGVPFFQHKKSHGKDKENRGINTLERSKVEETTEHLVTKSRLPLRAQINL

Centromere-associated protein E (Homo sapiens), sequence (Q02224 whole entry, the tested form may be a part): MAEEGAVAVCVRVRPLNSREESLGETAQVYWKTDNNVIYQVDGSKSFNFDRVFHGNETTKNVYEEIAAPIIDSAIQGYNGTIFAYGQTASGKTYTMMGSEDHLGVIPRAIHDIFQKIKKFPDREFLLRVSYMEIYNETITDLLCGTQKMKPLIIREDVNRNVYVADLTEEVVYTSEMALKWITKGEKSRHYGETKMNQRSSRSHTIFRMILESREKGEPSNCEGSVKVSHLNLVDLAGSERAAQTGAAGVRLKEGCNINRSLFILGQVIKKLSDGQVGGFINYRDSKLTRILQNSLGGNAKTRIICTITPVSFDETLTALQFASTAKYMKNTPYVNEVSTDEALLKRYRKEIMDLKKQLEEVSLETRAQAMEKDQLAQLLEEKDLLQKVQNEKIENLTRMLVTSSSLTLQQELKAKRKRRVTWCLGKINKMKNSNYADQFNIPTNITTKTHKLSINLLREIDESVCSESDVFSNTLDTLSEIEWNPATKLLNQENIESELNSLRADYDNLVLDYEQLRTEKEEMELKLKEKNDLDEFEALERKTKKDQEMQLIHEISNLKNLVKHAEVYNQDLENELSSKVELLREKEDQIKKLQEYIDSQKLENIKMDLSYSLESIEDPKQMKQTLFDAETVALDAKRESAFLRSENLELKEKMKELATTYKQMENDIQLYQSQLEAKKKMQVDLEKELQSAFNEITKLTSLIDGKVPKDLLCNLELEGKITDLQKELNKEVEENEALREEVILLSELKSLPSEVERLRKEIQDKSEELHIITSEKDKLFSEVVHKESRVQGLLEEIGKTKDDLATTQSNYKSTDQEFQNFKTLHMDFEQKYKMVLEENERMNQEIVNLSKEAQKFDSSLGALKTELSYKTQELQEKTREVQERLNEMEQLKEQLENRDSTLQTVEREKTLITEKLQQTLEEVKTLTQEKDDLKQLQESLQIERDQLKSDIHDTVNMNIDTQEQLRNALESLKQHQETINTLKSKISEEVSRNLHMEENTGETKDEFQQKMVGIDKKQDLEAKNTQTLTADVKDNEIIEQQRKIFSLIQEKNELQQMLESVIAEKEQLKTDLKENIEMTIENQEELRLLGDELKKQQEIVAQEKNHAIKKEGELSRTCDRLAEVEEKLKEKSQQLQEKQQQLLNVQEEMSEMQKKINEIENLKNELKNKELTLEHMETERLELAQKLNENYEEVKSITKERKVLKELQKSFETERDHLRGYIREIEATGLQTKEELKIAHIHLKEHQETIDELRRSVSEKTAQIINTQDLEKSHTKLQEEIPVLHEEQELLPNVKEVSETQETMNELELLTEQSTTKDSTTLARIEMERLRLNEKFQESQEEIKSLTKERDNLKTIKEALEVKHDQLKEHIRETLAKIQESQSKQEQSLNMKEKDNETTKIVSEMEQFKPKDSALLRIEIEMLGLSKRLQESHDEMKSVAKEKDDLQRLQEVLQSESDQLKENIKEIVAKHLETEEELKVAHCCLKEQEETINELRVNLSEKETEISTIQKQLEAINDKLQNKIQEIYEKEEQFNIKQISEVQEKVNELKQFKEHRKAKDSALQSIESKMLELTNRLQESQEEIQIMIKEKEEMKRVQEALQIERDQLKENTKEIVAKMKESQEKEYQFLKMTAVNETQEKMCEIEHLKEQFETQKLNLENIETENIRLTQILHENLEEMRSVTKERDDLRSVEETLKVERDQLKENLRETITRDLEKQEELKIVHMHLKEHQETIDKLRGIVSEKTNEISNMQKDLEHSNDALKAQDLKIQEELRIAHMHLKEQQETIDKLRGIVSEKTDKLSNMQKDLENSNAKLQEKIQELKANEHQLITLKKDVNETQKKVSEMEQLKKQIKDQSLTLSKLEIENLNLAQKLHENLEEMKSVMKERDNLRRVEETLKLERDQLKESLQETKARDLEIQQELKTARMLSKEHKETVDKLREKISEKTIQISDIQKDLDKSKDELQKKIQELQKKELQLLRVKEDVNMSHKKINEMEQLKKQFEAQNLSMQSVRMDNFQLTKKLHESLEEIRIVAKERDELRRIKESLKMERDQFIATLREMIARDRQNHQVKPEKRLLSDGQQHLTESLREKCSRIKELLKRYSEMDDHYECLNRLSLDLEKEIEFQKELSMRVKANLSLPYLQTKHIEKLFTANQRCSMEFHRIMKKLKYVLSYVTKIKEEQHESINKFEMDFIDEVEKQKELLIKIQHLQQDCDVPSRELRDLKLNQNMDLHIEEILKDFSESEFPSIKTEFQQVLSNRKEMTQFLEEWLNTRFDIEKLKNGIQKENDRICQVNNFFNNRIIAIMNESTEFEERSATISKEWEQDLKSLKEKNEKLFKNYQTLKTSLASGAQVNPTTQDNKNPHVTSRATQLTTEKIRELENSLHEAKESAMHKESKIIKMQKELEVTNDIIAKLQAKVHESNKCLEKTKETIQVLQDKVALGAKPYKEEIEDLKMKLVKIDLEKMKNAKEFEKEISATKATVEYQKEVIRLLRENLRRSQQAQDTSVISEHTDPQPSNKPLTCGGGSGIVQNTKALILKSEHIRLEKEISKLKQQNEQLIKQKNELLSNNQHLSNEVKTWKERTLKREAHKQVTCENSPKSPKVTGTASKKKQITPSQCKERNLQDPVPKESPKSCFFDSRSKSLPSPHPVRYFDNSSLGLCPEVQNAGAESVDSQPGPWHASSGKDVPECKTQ

GI50 [1] [µM] | SMILES | inhibition [2] [%] | inhibition [3] [%] | inhibition [4] [%]
16.8 | COc1ccc2[nH]cc(/C(C#N)=C/c3cccnc3)c2c1 |  |  | 
 | Nc1ncnc2c1ncn2[C@@H]1O[C@H](COP(=O)(O)OP(=O)(O)NP(=O)(O)O)[C@@H](O)[C@H]1O | > 30 | > 30 | > 30
